Laboratory results as given in ChEMBL document CHEMBL2046306, “Synthesis of 6-substituted 9-methoxy-11H-indeno[1,2-c]quinoline-11-one derivatives as potential anticancer agents” (Bioorg Med Chem, 2012).
Activity calls are given as the source filed them. No cut-off for these calls is given here.

Legend:
[1] = tested on: NCI-H460; experiment: Cell cycle arrest in human NCI-H460 cells assessed as accumulation at G2/M phase at 1 uM after 24 hrs by propidium iodide staining-based flow cytometric analysis (reference value: 18.6 +/- 1.7%); type: functional
[2] = tested on: NCI-H460; experiment: Induction of apoptosis in human NCI-H460 cells assessed as accumulation at sub-G1 phase at 1 uM after 24 hrs by propidium iodide staining-based flow cytometric analysis (reference value: 0.9 +/- 0.3%); type: functional
[3] = tested on: NCI-H460; experiment: Induction of apoptosis in human NCI-H460 cells assessed as accumulation at sub-G1 phase at 10 uM after 24 hrs by propidium iodide staining-based flow cytometric analysis (reference value: 0.9 +/- 0.3%); type: functional
[4] = tested on: NCI-H460; experiment: Cell cycle arrest in human NCI-H460 cells assessed as accumulation at G1 phase at 1 uM after 24 hrs by propidium iodide staining-based flow cytometric analysis (reference value: 66.2 +/- 2.1%); type: functional
[5] = tested on: Nucleic Acid; experiment: Binding affinity to Escherichia coli pBR322 assessed as DNA unwinding at 10 to 100 uM after 12 hrs by ethidium bromide staining-based agarose gel electrophoresis; type: nucleic-acid assay
Procedure, shortened: (§1)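 Negatively supercoiled pBR322 plasmid (400 ng) incubated with the test compound in TE buffer, pH 8.0, for 12 h at room temperature. Loading buffer contained sarkosyl, bromophenol blue and glycerol. Samples run on 1% agarose at 6 V/cm for 2.5 h in TAE, pH 8.5. Ethidium bromide stain, imaged under UV; unwinding read as reduced mobility of form I DNA.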

[6] = tested on: NCI-H460; experiment: Cell cycle arrest in human NCI-H460 cells assessed as accumulation at G2/M phase at 10 uM after 24 hrs by propidium iodide staining-based flow cytometric analysis (reference value: 18.6 +/- 1.7%); type: functional
[7] = tested on: NCI-H460; experiment: Induction of apoptosis in human NCI-H460 cells assessed as cell shrinkage at 10 uM after 24 hrs by light microscopic analysis relative to control; type: functional, cell-based
Procedure, shortened: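 H460 cells exposed to DMSO or compound (1.0-10.0 μM) for 24 h at 37 °C, then photographed under a light microscope for morphology.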

[8] = tested on: NCI-H460; experiment: Cell cycle arrest in human NCI-H460 cells assessed as accumulation at S phase at 10 uM after 24 hrs by propidium iodide staining-based flow cytometric analysis (reference value: 14.3 +/- 1.9%); type: functional
[9] = tested on: NCI-H460; experiment: Induction of apoptosis in human NCI-H460 cells assessed as induction of caspase 8 activity after 24 hrs by Western blot analysis; type: functional, cell-based
Procedure, shortened: (§2)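 Treated H460 cells washed in cold PBS and lysed 30 min on ice in Tris-HCl pH 7.5/NP-40 buffer with protease and phosphatase inhibitors. Lysate spun at 12,000g. Protein measured by Bradford; 20 µg resolved on 10% SDS-PAGE and transferred to PVDF. Blocked with 5% milk, then primary antibody 2 h and secondary 30 min. Detected by ECL for PARP, procaspase-3 and procaspase-8.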

[10] = tested on: SK-MEL-5; experiment: Growth inhibition of human SK-MEL-5 cells after 48 hrs by sulforhodamine B assay; type: functional; conditions: SK-MEL-5, 48 h
Procedure, shortened: (§3)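 NCI 60-line screen. Cells grown in RPMI 1640 with 5% FBS and 2 mM L-glutamine, seeded at 5000-40,000 cells/well and preincubated 24 h at 37 °C. Compounds added at five 10-fold dilutions, highest well concentration 10E-4 M. Exposure 48 h in 5% CO2 at 100% humidity. Endpoint is sulforhodamine B with optical density read-out. GI50 is the concentration giving 50% growth inhibition versus control.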

[11] = tested on: NCI-H460; experiment: Growth inhibition of human NCI-H460 cells after 48 hrs by sulforhodamine B assay; type: functional; conditions: NCI-H460, 48 h
Procedure, shortened: (§4)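 NCI 60-line screen. Cells grown in RPMI 1640 with 5% FBS and 2 mM L-glutamine, seeded at 5000–40,000 cells/well, preincubated 24 h at 37 °C. Five 10-fold dilutions added, highest well concentration 10E-4 M. Incubated 48 h in 5% CO₂ at 100% humidity. Sulforhodamine B read-out by optical density; GI50 taken from dose-response curves versus control.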

[12] = tested on: NCI-H460; experiment: Cell cycle arrest in human NCI-H460 cells assessed as accumulation at G1 phase at 10 uM after 24 hrs by propidium iodide staining-based flow cytometric analysis (reference value: 66.2 +/- 2.1%); type: functional
[13] = tested on: NCI-H460; experiment: Cell cycle arrest in human NCI-H460 cells assessed as accumulation at G1 phase at 5 uM after 24 hrs by propidium iodide staining-based flow cytometric analysis (reference value: 66.2 +/- 2.1%); type: functional
[14] = tested on: MCF7; experiment: Antiproliferative activity against human MCF7 cells assessed as growth at 100 uM after 48 hrs by alamar blue assay; type: functional; conditions: MCF7, 48 h, read-out: Activity
Procedure, shortened: (§5)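 Single-dose prescreen in a three-line NCI panel (NCI-H460, MCF7, SF-268). Cells were inoculated and preincubated on microtiter plates, then exposed to test agent at 100 μM for 48 h. Alamar blue end-point. Growth is expressed as percent of untreated control cells.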

[15] = tested on: A549; experiment: Growth inhibition of human A549 cells after 48 hrs by sulforhodamine B assay; type: functional, cell-based; conditions: A549, 48 h; procedure, shortened: as §4
[16] = Growth inhibition of human Hs 578T cells after 48 hrs by sulforhodamine B assay; type: functional; procedure, shortened: as §4
[17] = tested on: NCI-H460; experiment: Cell cycle arrest in human NCI-H460 cells assessed as accumulation at S phase at 1 uM after 24 hrs by propidium iodide staining-based flow cytometric analysis (reference value: 14.3 +/- 1.9%); type: functional
[18] = tested on: U-251; experiment: Growth inhibition of human U251 cells after 48 hrs by sulforhodamine B assay; type: functional; conditions: U-251, 48 h; procedure, shortened: as §3
[19] = tested on: NCI-H460; experiment: Antiproliferative activity against human NCI-H460 cells assessed as growth at 100 uM after 48 hrs by alamar blue assay; type: functional; conditions: NCI-H460, 48 h, read-out: Activity; procedure, shortened: as §5
[20] = tested on: HCT-116; experiment: Growth inhibition of human HCT116 cells after 48 hrs by sulforhodamine B assay; type: functional; conditions: HCT-116, 48 h; procedure, shortened: as §4
[21] = tested on: NCI-H460; experiment: Induction of apoptosis in human NCI-H460 cells assessed as induction of caspase 3 activity after 24 hrs by Western blot analysis; type: functional, cell-based; procedure, shortened: as §2
[22] = tested on: NCI-H460; experiment: Cell cycle arrest in human NCI-H460 cells assessed as accumulation at G2/M phase at 5 uM after 24 hrs by propidium iodide staining-based flow cytometric analysis (reference value: 18.6 +/- 1.7%); type: functional
[23] = tested on: Nucleic Acid; experiment: Binding affinity to Escherichia coli pBR322 assessed as DNA unwinding at 1000 uM after 12 hrs by ethidium bromide staining-based agarose gel electrophoresis; type: nucleic-acid assay; procedure, shortened: as §1
[24] = tested on: IGROV-1; experiment: Growth inhibition of human IGROV1 cells after 48 hrs by sulforhodamine B assay; type: functional; conditions: IGROV-1, 48 h; procedure, shortened: as §4
[25] = tested on: DU-145; experiment: Growth inhibition of human DU145 cells after 48 hrs by sulforhodamine B assay; type: functional; conditions: DU-145, 48 h; procedure, shortened: as §4
[26] = tested on: CCRF-CEM; experiment: Growth inhibition of human CCRF-CEM cells after 48 hrs by sulforhodamine B assay; type: functional; procedure, shortened: as §4
[27] = tested on: SR; experiment: Growth inhibition of human SR cells after 48 hrs by sulforhodamine B assay; type: functional; procedure, shortened: as §3
[28] = tested on: NCI-H460; experiment: Induction of apoptosis in human NCI-H460 cells assessed as PARP cleavage after 24 hrs by Western blot analysis; type: functional, cell-based; procedure, shortened: as §2
[29] = tested on: NCI-H460; experiment: Cell cycle arrest in human NCI-H460 cells assessed as accumulation at S phase at 5 uM after 24 hrs by propidium iodide staining-based flow cytometric analysis (reference value: 14.3 +/- 1.9%); type: functional
[30] = tested on: SF-268; experiment: Antiproliferative activity against human SF268 cells assessed as growth at 100 uM after 48 hrs by alamar blue assay; type: functional; conditions: SF-268, 48 h, read-out: Activity; procedure, shortened: as §5
[31] = tested on: NCI-H460; experiment: Induction of apoptosis in human NCI-H460 cells assessed as accumulation at sub-G1 phase at 5 uM after 24 hrs by propidium iodide staining-based flow cytometric analysis (reference value: 0.9 +/- 0.3%); type: functional

**Q.** For `COc1ccc2c(c1)C(=O)c1c-2c(NCCCN(C)C)nc2ccccc12`, which Activity [1] is on record?
**A.** The Activity was 28.1%.

**Q.** What about the Activity [2] of the same molecule?
**A.** The Activity was 3.7%.

**Q.** What about the Activity [3] of the same molecule?
**A.** The Activity was 25.3%.

**Q.** And the Activity [4]?
**A.** Its Activity is 58.1%.

**Q.** And the Activity [5]?
**A.** Its Activity is “Active”.

**Q.** What about the Activity [6] of the same molecule?
**A.** The Activity was 21.5%.

**Q.** What about the Activity [7] of the same molecule?
**A.** The Activity was “Active”.

**Q.** And the Activity [8]?
**A.** Its Activity is 11.8%.

**Q.** What about the Activity [9] of the same molecule?
**A.** The Activity was “Dose-dependent effect”.

**Q.** What about the GI50 [10] of the same molecule?
**A.** Its GI50 is 3890 nM.

**Q.** What about the GI50 [11] of the same molecule?
**A.** The GI50 was 1330 nM.

**Q.** And the Activity [12]?
**A.** Its Activity is 41.4%.

**Q.** What about the Activity [13] of the same molecule?
**A.** Its Activity is 49.2%.

**Q.** And the growth at 100 µM [14]?
**A.** Its growth at 100 µM is 0%.

**Q.** What about the GI50 [15] of the same molecule?
**A.** The GI50 was 1860 nM.

**Q.** And the GI50 [16]?
**A.** The GI50 was 3720 nM.

**Q.** What about the Activity [17] of the same molecule?
**A.** Its Activity is 10.1%.

**Q.** What about the GI50 [18] of the same molecule?
**A.** Its GI50 is 1100 nM.

**Q.** What about the growth at 100 µM [19] of the same molecule?
**A.** The growth at 100 µM was 0%.

**Q.** What about the GI50 [20] of the same molecule?
**A.** Its GI50 is 1260 nM.

**Q.** What about the Activity [21] of the same molecule?
**A.** Its Activity is “Dose-dependent effect”.

**Q.** And the Activity [22]?
**A.** Its Activity is 33.5%.

**Q.** And the Activity [23]?
**A.** Its Activity is “inactive”.

**Q.** And the GI50 [24]?
**A.** Its GI50 is 6920 nM.

**Q.** What about the GI50 [25] of the same molecule?
**A.** Its GI50 is 6610 nM.

**Q.** What about the GI50 [26] of the same molecule?
**A.** The GI50 was 3390 nM.

**Q.** And the GI50 [27]?
**A.** The GI50 was 1100 nM.

**Q.** What about the Activity [28] of the same molecule?
**A.** Its Activity is “Dose-dependent effect”.

**Q.** What about the Activity [29] of the same molecule?
**A.** Its Activity is 9.1%.

**Q.** And the growth at 100 µM [30]?
**A.** Its growth at 100 µM is 0%.

**Q.** What about the Activity [31] of the same molecule?
**A.** Its Activity is 8.2%.
